# In the library only some 6.8% were active in any assay of this set; here they are far more common.
# PHOSPHO1 block: inhibitors of human PHOSPHO1 phosphatase; AID 1565; 1.1% of 290,000 active; Q8TCT1; inhibition, % at 13.3 µM; recombinant PHOSPHO1, absorbance phosphatase assay; in the data active = inhibition above about 60%
# Target sequence (Q8TCT1 whole entry, looked up): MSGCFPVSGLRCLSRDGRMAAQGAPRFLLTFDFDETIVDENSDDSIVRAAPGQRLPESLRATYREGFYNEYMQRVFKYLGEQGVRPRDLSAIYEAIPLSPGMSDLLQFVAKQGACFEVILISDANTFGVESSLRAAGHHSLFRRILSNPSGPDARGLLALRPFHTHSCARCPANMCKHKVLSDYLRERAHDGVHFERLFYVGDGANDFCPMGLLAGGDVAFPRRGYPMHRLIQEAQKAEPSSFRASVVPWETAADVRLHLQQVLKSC
# HCV core dimer: blocks dimerization of HCV core protein. TR-FRET GST/Flag-core106 dimerization, 1536-well. inhibition, % at 5 µM. 0.33% of 300,000 active. AID 1899;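 active = inhibition above the mean of all tested compounds plus 3 SD, set per screening campaign, cut at about 45% in these data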
#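 System: GST/Flag-tagged HCV core106 proteins. Incubation: compound-protein-antibody incubation 4 h at 22.5 °C. Technique: HTRF with 340 nm excitation, 617/671 nm emission. Medium: KF-containing HEPES buffer, pH 7.45, DTT, CHAPS, BSA. Read-out: inhibition (%) from 671 over 617 nm ratio. Also added: Eu(K)-anti-GST 90 ng/mL plus XL665-anti-Flag 1 µg/mL.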
# ALR H2O2 inh: inhibitors of human sulfhydryl oxidase ALR; purified ALR, DTT oxidation, H2O2 HRP-luminol luminescence; 3.8% of 290,000 active; AID 485317; P55789; inhibition, % (concentration not given with the values);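 active = mean replicate inhibition above about 79%, with every replicate also reaching it, limit read from the data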
# Target sequence (P55789 whole entry, looked up): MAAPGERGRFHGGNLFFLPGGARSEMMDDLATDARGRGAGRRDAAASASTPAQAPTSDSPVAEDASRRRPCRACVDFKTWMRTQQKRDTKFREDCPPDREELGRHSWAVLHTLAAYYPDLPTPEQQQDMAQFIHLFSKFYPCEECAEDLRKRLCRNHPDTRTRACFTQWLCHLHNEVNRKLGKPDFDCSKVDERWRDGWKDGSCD
# HSF1 activator: increases HSF-1 driven luciferase reporter signal; NIH3T3-HGL HSF-1 luciferase reporter, MG132, 8 h; 100% = twice DMSO control signal; activation, % at 9 µM; 1.7% of 300,000 active; AID 504408;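 active = mean replicate activation of at least 50% with a set share of replicates each reaching 50%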;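 also: 0% = median of the neutral control wells and 100% = twice that signal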
# AI-2 QS mod: modulates the Vibrio harveyi AI-2 quorum sensing system. Vibrio harveyi JMH597 AI-2 luminescence/OD600 ratio, 9 h; stronger effect = lower value; strain lacks LuxN and CqsS sensors; 0 = neutral-control median. activity change, % at 7.5 µM. 0.4% of 300,000 active; in the data active = activity change below about -75%, passing the limit was not always enough;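 also: luminescence divided by OD600 gain over 9 h not by final OD600 alone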
# HSF1 inhib: HSF1 inhibition; NIH3T3-HGL HSE-luciferase, MG132-induced, luminescence 8 h; stronger effect = lower value; activity change, negative = inhibition, % at 7.5 µM (by protocol); 0.77% of 300,000 active;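 active = more than half of replicate wells show activity change below -50%, luminescence cut by over half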;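 also: luciferase reports HSF-1 transcriptional activity via heat shock element; 0% = median of DMSO wells and -100% = zero luminescence signal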
# Starred values were filed as active, the others as inactive; ? = inconclusive; . = no result shown.
SMILES,PHOSPHO1 block,HCV core dimer,ALR H2O2 inh,HSF1 activator,AI-2 QS mod,HSF1 inhib
CCOc1cc(CNc2ccc(N3CCN(C(C)=O)CC3)cc2)cc(Br)c1OC,-3,-16,.,11,29,-1
O=C(Oc1ccc2c(=O)c(Oc3ccc4ccccc4c3)coc2c1)c1cncc(Br)c1,-14,5,-12,-10,-83*,0
CC(C)(C)c1ccc(C(=O)N2CCCC2c2cccs2)cc1 (stereo unspecified),9,12,-25,16,13,9
COc1cccc(Nc2ncnc3sccc23)c1,24,-8,.,?,51,24
COc1ccc(C(=O)c2c(C(F)(F)F)oc3c2C(=O)c2ccccc2C3=O)cc1OC,82*,25,-46,-38,9,-39
CCn1c(CN(C)c2ccccc2)nc2ccccc21,.,-2,98*,18,-13,5
COc1ccc(C2C3=C(CCCC3=O)N(CC(=O)O)C3=C2C(=O)CCC3)cc1Cl,19,4,-13,77*,5,30
COc1ccc(Cl)cc1-c1nc(SCC(=O)NCC2CCCO2)n[nH]1 (stereo unspecified),.,.,-2,.,.,.
O=S(=O)(c1ccc(-c2ccon2)s1)N1CCN(c2ccncc2)CC1,-6,23,-4,-11,.,-13
C#CCOc1ccc(C2C(C#N)=C(N)Oc3cc(O)ccc32)cc1 (stereo unspecified),34,19,6,3,4,0
COC(=O)c1ccc(C2c3c(oc4ccc(Cl)cc4c3=O)C(=O)N2CCN2CCOCC2)cc1 (stereo unspecified),3,3,0,6,-5,0
O=C(Nc1nnc(SCc2cccnc2)s1)C1CC(=O)N(c2ccc(F)cc2)C1 (stereo unspecified),-6,24,97*,-7,0,-5
CN(CC(=O)Nc1ccc(Cl)cc1)C(=O)c1ccc(S(=O)(=O)Nc2ccccc2)cc1,.,-8,-1,-4,47,-2
CC1CCN(S(=O)(=O)c2ccc(C(=O)N3CCN(c4ccccc4F)CC3)cc2)CC1,60*,10,-5,-3,30,-3
Cc1ccc(Oc2coc3cc(O)ccc3c2=O)cc1,42,6,-5,3,-94*,1
N=C1C(c2nc(-c3ccc(Br)cc3)cs2)=C(O)CN1NC(=O)c1ccc([N+](=O)[O-])cc1,46,53*,21,-8,-1,-2
COc1ccc(C(NC(=O)c2c(F)c(F)c(F)c(F)c2F)c2ccccc2)cc1 (stereo unspecified),-9,4,-15,53*,36,41
Cc1ccc2cc(C(c3nnnn3C(C)(C)C)N3CCCCCC3)c(=O)[nH]c2c1 (stereo unspecified),102*,1,-11,.,4,.
CCOC(=O)c1ccccc1NC(=O)COC(=O)CCCOc1ccccc1,.,-2,-1,-9,15,-9
CC(C)c1ccc(/C=C/C(=O)NCCCc2ccccc2)cc1,30,-1,-5,12,-16,3
Cc1ccc(-c2csc(NC(=O)c3ccc4c(=O)n5c(nc4c3)CCCCC5)n2)cc1,-24,22,.,-13,30,-8
COc1ccc(/C=N/N=C2/NC(=O)C(CC(=O)O)S2)cc1OCc1ccc(Cl)cc1Cl (stereo unspecified),-7,18,7,-8,-11,-5
CC(=O)C1=C(C)NC(SCC(N)=O)=C(C#N)C1C (stereo unspecified),88*,-5,-8,-3,19,-1
O=C(NCc1cccnc1)C(=O)C1C(=O)Nc2ccccc21 (stereo unspecified),37,1,22,7,25,4
CCOc1ccc(C2C(C#N)=C(N)Oc3cc(O)ccc32)cc1OCC (stereo unspecified),-18,9,-3,-3,9,-4
SMILES,PHOSPHO1 block,HCV core dimer,ALR H2O2 inh,HSF1 activator,AI-2 QS mod,HSF1 inhib
O=C1/C(=C/c2cccnc2)SC(=S)N1c1ccccc1,-1,11,-4,30,13,1
CCOc1c(C)cnc2c1c(=O)n(Cc1c(F)cccc1Cl)c(=O)n2C,18,5,-3,-6,25,1
COC(=O)c1ccccc1N=C(SC)N(C)C,94*,-1,-3,-9,-11,-5
COc1ccccc1NC(=O)CSc1nn2c(=O)c(C)nnc2s1,42,-5,99*,-9,-8,-8
Nc1nc2ccccc2nc1N1CCCC1,20,-2,47,6,13,-1
Cc1cc(NC(=O)CSc2c[nH]c3ccccc23)no1,9,-16,99*,16,7,3
Cc1oc(-c2ccccc2Cl)nc1CSCC(=O)N1CCCC1,-7,1,75,-26,-2,-6
NC(=S)N/N=C/c1cccc(O)c1O,-56,-1,98*,30,40,-11
Cc1ccc(S(=O)(=O)c2ncccc2N)cc1,33,5,.,-3,?,-1
CC(C)(C)N(NS(=O)(=O)c1ccc(F)cc1)c1ccccc1,9,-4,?,57*,15,3
COc1ccc(C2NC(=O)c3sc(=S)n(-c4ccccc4)c3N2)cc1 (stereo unspecified),47,-2,64,-7,27,-6
COc1cc2c(cc1OC)C(C(=O)NCCN(C)C)C(c1cccs1)N(C)C2=O (stereo unspecified),7,-1,14,-10,18,-15
CCOC(=O)c1oc2ccccc2c1CN1CCN(C(=O)c2ccccc2)CC1,-9,8,-3,3,10,4
CC(C)Cc1nnc(NC(=O)C23CC4CC(CC(C4)C2)C3)s1,-20,-1,-8,29,20,-2
Nc1nc(Nc2cccc3ccccc23)nc(C2CCCC2=O)n1 (stereo unspecified),-16,0,-8,53*,7,7
Oc1ccc(NC(=S)Nc2ccc(F)cc2)cc1,24,1,98*,-2,1,2
C(=N\N(c1ccccc1)c1ccccc1)/c1ccccn1,14,-10,-9,-3,16,4
CC(C)c1ccc(NC2CCCN(C(=O)CCN3CCCC3=O)C2)cc1 (stereo unspecified),28,-6,78*,4,24,-4
c1ccc2c(c1)nnn1c3ccccc3nc21,-14,0,0,62*,-2,29
CCCCCC(=O)N/N=C/c1cc(Br)c(O)c(OC)c1,-3,-9,99*,-37,20,-26
CCOc1cc(/C=N/N=C2/NC(=O)C(CC(=O)O)S2)ccc1OS(=O)(=O)c1ccc(C)cc1 (stereo unspecified),26,.,.,3,33,3
COc1cc(C(=O)OCC(=O)Nc2c(F)c(F)c(F)c(F)c2F)cc(OC)c1OC,-4,-8,-3,2,22,-4
NC(=O)c1c(NC(=O)CSc2nnc(Cc3ccccc3)n2Cc2ccco2)sc2c1CCC2,39,5,87*,18,17,3
CCCC(=O)O/N=C(\c1ccccc1)c1ccncc1,.,9,-6,57*,24,13
